# Assay results from publication PMC6839502 (Journal of Alzheimer's Disease, 2019).
# “Also recorded” adds a separate entry of the source.
# Columns and labels:
# plasma Aβ fragments = test: Plasma Aβ fragments after single and multiple doses; type: in vivo, human; conditions: 275 mg, on Day 1
# In short: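 Healthy adults, oral QD dosing versus placebo, Part B. Pre-dose blood was drawn on Days 1, 2, 4, 7, 10, and 14. Plasma Aβ1–40 was measured by DELFIA (LLOQ 12.1 pg/mL). Log change from baseline was analysed by mixed-model repeated measures: treatment, time, and their interaction as fixed effects, subject as random effect, and log baseline as covariate. Results were expressed as placebo-adjusted reduction.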
# [1] = Safety and tolerability in study B8271007; type: in vivo, human; conditions: 100 mg QD
# [2] = ECG QTcF change in SAD and MAD studies; type: in vivo, human
# BACE1 over BACE 2 = conditions: fluorescence polarization (FP) assay; cited from earlier work
# dogs = conditions: long-term toxicology / chronic dosing for up to 9 months; cited from earlier work
# Aβ40 and Aβ42 = conditions: animal studies, subcutaneous administration; cited from earlier work
# CYP3A4/5 = conditions: in vitro experiments; ref data on file; cited from earlier work
structure (smiles),measurement,setting,value
C[C@H]1C[C@H]2CSC(N)=N[C@@]2(c2nc(NC(=O)c3ccc(OC(F)F)cn3)cs2)CO1 [PF-06751979],"Maximum observed placebo-adjusted reduction in plasma Aβ1–40, multiple doses",plasma Aβ fragments,88.3%
same,"ALT elevation, one subject","[1]; period 2, Day 7",2.12 ×ULN
same,"AST elevation, one subject","[1]; period 2, Day 7",1.23 ×ULN
same,"AST peak, one subject","[1]; period 2, Day 12",1.75 ×ULN
same,"ALT peak, one subject","[1]; period 2, Day 13",3.33 ×ULN
same,Maximum placebo-adjusted mean QTcF change from baseline,"[2]; 275 mg QD for 14 days, 90% CI: 4.5, 21.1",12.8 ms
same,Maximum placebo-adjusted mean QTcF change from baseline,"[2]; single dose 540 mg, 90% CI: 7.6, 22.2",14.9 ms
same,Selectivity for BACE1 over BACE2,BACE1 over BACE 2,6.4 fold
same,Hair color (pigmentation) change,dogs,did not reveal any evidence of hair color change; also recorded: did not reveal pigmentation changes
same,Aβ40 and Aβ42 in the brain and CSF,Aβ40 and Aβ42,robust reductions
same,CYP3A4/5 inhibition,CYP3A4/5,weak metabolism-dependent inhibitor
